Assay results as given in ChEMBL document CHEMBL4513216, “Probing the Open Global Health Chemical Diversity Library for Multistage-Active Starting Points for Next-Generation Antimalarials” (ACS Infect Dis, 2020).

Experiment: Toxicity liver stage against HepG2, at 10uM
Type: cell-based
Design: test concentration 10 uM, cell line HepG2-A16-CD81EGFP
Settings: human, HepG2-A16-CD81EGFP cells; read-out: INHIBITION
How it was run: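 Uninfected HepG2-A16-CD81EGFP cells, 3 × 10^3 per well, 1536-well, plated on prespotted compound at 10 μM final, parasite-free screening media added to match infected plates; puromycin 10 μM positive, DMSO 0.5% negative; run in parallel with 48 h PbLuc assay at 37 °C, 5% CO2; viability by CellTiter-Glo luminescence, normalized to controls.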

SMILES | cytotoxicity at 10 µM
COC(C)(C)CC(C)NC(=O)NC1CCN(Cc2ccccn2)CC1 (stereo not drawn) | 4.83%
CCC(=O)c1ccc(OCC(=O)NCC2CCCO2)cc1 (stereo not drawn) | -52.1%
O=C(Nc1cc(C2CCOCC2)[nH]n1)c1cc[nH]n1 | -3.43%
Cc1ccc(C(=O)N2CCN(c3ccnc4ccsc34)CC2)o1 | 38.7%
CCOCc1nnc2n1CCN(Cc1c(C)noc1C)CC2 | -95.3%
N#Cc1ccccc1CN1CCC2(CC1)CC(c1ccccc1)C(=O)N2 (stereo not drawn) | -44.8%
CCN(CC)CC(=O)N1CCN(c2nc(C)cc(OC)n2)CC1 | -10.4%
CCc1cnc(CN(C(C)=O)C2CCN(CCc3ccccn3)C2)o1 (stereo not drawn) | -2.72%
Cc1csc(CN2CCC[C@]3(C[C@H](Oc4ccccn4)CO3)C2)n1 | -14%
O=C(N1CCCO1)[C@@]12CCO[C@@H]1CCN(Cc1cccs1)C2 | -6.36%
Cc1ccc(CNCc2ccc(N3CCC(CO)CC3)nc2)c(C)c1 | 1.37%
O=C(CCC1CCCCC1)NS(=O)(=O)CC1CC1 | -9.69%
CCCn1nccc1NC(=O)CN1CCCC1Cn1cccn1 (stereo not drawn) | -5.47%
Cc1cnn(CC2CCCN2Cc2nc3ccccc3nc2C)c1 (stereo not drawn) | -1.35%
CCCN1C[C@H](NC(=O)c2cccs2)[C@@H](c2ccc(OC)cc2)C1 | -9.96%
Cc1nn(CCO)c(C)c1CNC1CCC(C)(C)c2ccccc21 (stereo not drawn) | -3.34%
CC(C)n1cnnc1C1CCCN(S(=O)(=O)CCCC#N)C1 (stereo not drawn) | -3.46%
CS(=O)(=O)N1Cc2nccn2CC(Cn2ncccc2=O)C1 (stereo not drawn) | -2.04%
CC(C)c1nn(C)c(Cl)c1CNCC(=O)N1CCN(C)CC1 | 2.2%
O=C([C@H]1COC[C@H]2CN(c3ccncn3)C[C@H]21)N1CCCC1 | -140%
CCC1=NC(SCC(=O)c2ccc(C)cc2)c2cc(CC)sc2N1 (stereo not drawn) | 9.76%
O=C(c1onc2ccccc12)N1CCC2(CCCNC2)C1 (stereo not drawn) | -1.05%

SMILES | cytotoxicity at 10 µM
CC(CO)CN(Cc1ccccc1)Cc1cnc2ccccc2n1 (stereo not drawn) | 6.6%
CCc1c(C)n(CC(C)=O)c2nc3ccccc3n2c1=O | 5.44%
COc1ccc(CN2C[C@H](O)C[C@H]2c2nc(-c3ccccc3)no2)cc1 | 0.223%
O=C(N1CCN(c2ccccc2O)CC1)C1(O)Cc2ccccc2C1 | 0.0894%
CCOC(=O)CNC(=O)N1CCCC(CNC(=O)c2ccco2)C1 (stereo not drawn) | -10.9%
CNc1nc(C(=O)N2CCN(c3cc(C)nc(C)c3)CC2)cs1 | 3.78%
Cc1c(C(=O)N2CCN(c3ncccn3)CC2)n(C)c2ccc(Cl)cc12 | 3.99%
CN(Cc1ccncc1)CC1CCCN(CCc2ccc(Cl)cc2)C1 (stereo not drawn) | 1.06%
Cc1ccc(NC2CCN(C(=O)c3ccc(C)o3)CC2)nn1 | -4.69%
CC(=O)N1CCCC(C(=O)N2CCN(Cc3cc(C)on3)CC2)C1 (stereo not drawn) | -52.2%
CCOc1ccc(NC(=O)N(C)Cc2cnn(C)c2)c(C)c1 | -9.63%
Cc1ccc(S(=O)(=O)N2CC[C@@H]3C[C@H](NC(=O)c4n[nH]cc4Cl)[C@@H]32)cc1 | 4.31%
Cn1ccnc1CN1C(=O)CO[C@H]2CN(Cc3ccc(F)c(F)c3)C[C@H]21 | -2.83%
O=c1nc(SCc2ccncc2)c2c(n1CCO)CCCC2 | -23.8%
CCc1nc(CNc2cc(Cl)ccc2OCC2CCCO2)no1 (stereo not drawn) | 8.84%
Cc1noc(C)c1CN1CC[C@H]2O[C@@H](C(=O)N3CCCC3)CC[C@H]21 | 3.35%
COc1ccc2[nH]c(C[C@@H]3C[C@@H](C(C)C)[C@H](CN(C)C)C=C3C)nc2c1 | -0.626%
CC1(C)Cc2c(cnn2-c2cccc(F)c2)C(NC2CCSCC2)C1 (stereo not drawn) | -142%
N#Cc1ccc(CN2CC3(CCCCN3c3cccnc3)CC2=O)cc1 (stereo not drawn) | 0.995%
O=c1[nH]c(N2CCOCC2)nc2c1CN(Cc1cccnc1)CC2 | 12.3%
O[C@@H]1CC(CNCc2ccc(Cl)cc2)(COc2cccnc2)C[C@@H]1O (stereo partly drawn) | -2.23%
Cn1cc(C(=O)N[C@@H]2CN(Cc3cccnc3)[C@@H]3CCCO[C@@H]32)cn1 | 1.18%

SMILES | cytotoxicity at 10 µM
CCn1cc(CN2CCC(c3ncc(Cl)cc3S(C)(=O)=O)CC2)c(C)n1 | 5.68%
Cc1noc([C@@H]2C[C@H](NC(=O)C3CCCCC3)CN2C)n1 | -4.89%
CCc1nn2c(=N)c(C#N)n[nH]c2c1-c1ccc(OC)cc1 | -3.73%
Cc1cc(Cc2ccccc2)cc(C2CCCNC2)n1 (stereo not drawn) | -5.89%
Cc1cncc(C(=O)N2CCc3ncc(Cn4cccn4)n3CC2)c1 | 14.3%
CN(CCc1ccccc1)c1cnn(C)c(=O)c1Br | -7.22%
O=C(CCc1cscn1)N1CCCC(n2ccnc2)C1 (stereo not drawn) | -3.03%
N#Cc1c(N2CCOCC2)nsc1-c1cccnc1 | 17%
O=C(c1cnccn1)N1CCc2onc(CN3CCCC3)c2C1 | 8.7%
CCCN1CCN(Cc2cccc(OC)c2)[C@H]2CS(=O)(=O)C[C@H]21 | -8.15%
COC(=O)CN(C(=O)C(C)c1c(F)cccc1F)c1cccc(C)n1 (stereo not drawn) | -2.8%
CC(C)NC(=O)C(C)NC(=O)N1CCN(c2ccc(Cl)cc2)CC1 (stereo not drawn) | -3.6%
c1cncc(CN2CCCC(c3nnc(-c4cnccn4)o3)C2)c1 (stereo not drawn) | -7.36%
CN(Cc1nnc(C2CC2)o1)C(c1ccc(F)cc1)c1cccnc1 (stereo not drawn) | -4.06%
CCc1nc(CN2CCCN(C(=O)COC)CC2)cs1 | -18.9%
CCn1cc(S(=O)(=O)NC2CCCN(CC3CCCCC3)C2)cn1 (stereo not drawn) | -7.25%
COc1ccc(Br)cc1CN(C)c1nc2c(cnn2C)c(=O)[nH]1 | 48.1%
Cn1ccnc1CC1CCCN(C(=O)Cc2ccccc2)C1 (stereo not drawn) | -4.14%
CC(C)NC(=O)COc1nc(C(C)(C)C)no1 | -7.48%
COc1cc(F)c(S(=O)(=O)N2c3ncccc3NC(=O)C2C)cc1OC (stereo not drawn) | -1.92%
CC(=O)Nc1cccc2c1ccn2CC(=O)NC(C)C | -7.79%
Nc1nc2c(c(NCC(c3cccnc3)N3CCOCC3)n1)CCNC2 (stereo not drawn) | 9.03%

SMILES | cytotoxicity at 10 µM
O=C(NCCNc1ncccn1)C1CC(=O)N(Cc2ccccc2)C1 (stereo not drawn) | -16.2%
Cc1cnn(CC2CCCN2C(=O)c2ccc(OCC3CC3)nc2)c1 (stereo not drawn) | -9.86%
COCCN1CCC(NC(=O)NCC2(c3ccccc3)CC2)C1 (stereo not drawn) | 0.814%
COc1c(C)cnc(CN(C)C(=O)c2cccc(NC(N)=O)c2)c1C | -8.94%
Cc1ccnc(NC(=O)c2[nH]nc(C(C)C)c2Br)c1 | 12.9%
Cn1nc(-c2ccccc2)c(Cl)c1C(=O)O | -45%
CC(=O)N1C(CN2CCCC2)C[C@@H]2CN(C(=O)c3ccoc3)CC[C@@H]21 (stereo partly drawn) | -0.655%
COCCN1CCC(c2nc3c([nH]2)CCCNC3=O)CC1 | 0.583%
CN(Cc1cccc(-n2cccn2)c1)Cc1cccs1 | -7.54%
CC(=O)N1CCO[C@H]2[C@H](OCCCn3cccn3)CC[C@@H]21 | 7.16%
CCN(CC)C1(Cc2cc(-c3ccccn3)on2)COC1 | 1.41%
COCCc1noc(-c2cn(Cc3ccccc3C)nn2)n1 | 3.15%
CCOCCCC(=O)NCCC(=O)N1CCN(c2ccccn2)CC1 | -4.76%
CCN(CC)CC(=O)N1CCN(CCCc2ccncc2)CC1 | -60.5%
Cc1cc2n(n1)[C@@H](C(F)(F)F)C[C@@H](C1CCN(C(=O)C3CC3)CC1)N2 | -41%
Cc1cnn(CC(C)NCc2ccc(C#N)cc2F)c1 (stereo not drawn) | -7.44%
CCn1nc(C)c(NC(=O)CN2CCN(C(C)=O)CC2)c1C | -6.67%
CC(C)N1CCC(CC(=O)N2CCC(C(O)c3nccn3C)CC2)CC1 (stereo not drawn) | -0.153%
Cc1cc(C)c(C(=O)N2CCC3(CCCN(CC(C)(C)C)C3)C2)[nH]1 (stereo not drawn) | -3.73%
O=C(c1cc[nH]c(=O)c1)N1CCn2c(nnc2-c2ccccc2)C1 | -4.71%
COCCN(Cc1cnn(C)c1)CC1CCN(C(C)C)CC1 | -9%
CCOc1ccc([C@@H]2N[C@H](c3nccs3)Cc3ccsc32)cc1OC | 38%

SMILES | cytotoxicity at 10 µM
COCCNC(=O)C[C@@H]1COC[C@H]2CN(CC3CCOCC3)C[C@@H]12 | -92.9%
CCN(CC)C(=O)[C@@H]1C[C@@H](n2cc(-c3cccc(OC)c3)nn2)CN1 | -5.98%
COCCCC1(CO)CCCN(CCS(C)(=O)=O)C1 (stereo not drawn) | -16%
CCOC[C@H]1CC[C@H]2[C@H](CCN2Cc2c(C)noc2C)O1 | 3.23%
CN(C)C(=O)CCC1CCCN(Cc2cccc(-c3ccccn3)c2)C1 (stereo not drawn) | 3.45%
Cc1noc2nc(C3CCN(CC4=CCCOC4)CC3)cc(C(F)F)c12 | 0.307%
O=C(c1cn2ccsc2n1)N1CCOCC(O)(CN2CCCC2)C1 (stereo not drawn) | 4.6%
CN(CCNC(=O)Nc1ccn(C)n1)Cc1ccc(F)cc1 | 8.16%
Cc1nc(N2CCN(C)CC2)ncc1C(=O)N1CCCCC1 | 0.305%
Cc1cc(C)cc(CN2CCN(C(=O)CCc3n[nH]c(C)n3)CC2=O)c1 | 0.108%
c1cc(CN2CCc3cncnc3C2)c2c(c1)OCCO2 | -3.67%
CC(C)c1nc2c(n1C)CCN(CCc1ccccn1)C2 | -2.01%
CSc1nccc(-c2cccc(-c3ccn(CC4COCCO4)n3)c2)n1 (stereo not drawn) | -7.92%
O=C(c1cncc(N2CCCC3(CCNCC3)CC2)n1)N1CCCCC1 | -3.38%
CCc1cc(C(C)Nc2nc(-c3cccnc3)nc3c2CNC3)on1 (stereo not drawn) | 16.9%
O=C(CCn1cccn1)NCCOc1ccc2c(c1)OCO2 | -5.01%
Cc1ccc(N2CCN(C(=O)CCc3n[nH]c(C)n3)CC2=O)cc1 | -4.06%
Cc1nc(-c2cc(F)c3c(c2)CC(CN)O3)c[nH]1 (stereo not drawn) | 9.15%
CCc1cc(C(F)(F)F)n2nc(C3CCCN3C(=O)COC)cc2n1 (stereo not drawn) | 3.01%
Cc1nnc([C@@H]2CC[C@@H]3[C@@H](CCN3CC3CCOCC3)O2)o1 | 7.64%
